The values below come from publication PMC6180906 (Biochimica et biophysica acta. Molecular and cell biology …, 2018).

One assay concerns the target Ac28-SMT (Acanthamoeba castellanii, UniProt L8GNG7). The conditions noted are these: sterol 5 μM to 150 μM, 150 μM SAM, 80 μg SMT; cited from earlier work.
For assay [1], the target named is T1, AcCYP51 (Acanthamoeba castellanii, UniProt L8GJB3). The experiment in a line: CYP51 reconstitution assay, AfCPR1 redox partner, products by GC-MS. The format is biochemical. Particulars: for AcCYP51 AfCPR kcat: CYP51 reconstitution assay, 50 μM sterol, AfCPR redox partner; for Yield of 14-desmethyl product from substrate by AcCYP51 (GCMS): AfCPR1 redox partner.

A further assay concerns the target Ac24-SMT (Acanthamoeba castellanii, UniProt L8GKC5). The conditions noted are these: sterol 5 μM to 150 μM, 150 μM SAM, 80 μg SMT; cited from earlier work.
For assay [2], the system named is Saccharomyces cerevisiae strain GL7. Kind of assay: GL7 sterol auxotroph growth on sterol supplements. Particulars: sterol supplement, 72 h. The assay is classed as cell-based. Summed up:
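S. cerevisiae GL7 (lanosterol synthase-defective, ergosterol auxotroph) grown in yeast-peptone-dextrose medium with Tween 80 (15 ml/l) and a sterol supplement at 5 mg/l, or no sterol, for 72 h. Cell density was followed to stationary phase. Sterols were recovered from cells and analysed.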

The target of assay [3] is T1, AcCYP51. The experiment in a line: AcCYP51 sterol ligand binding, spectral titration. The conditions noted are these: for AcCYP51 Kd: progressive titration of 4 M AcCYP51 with sterol in 40% (W/V) HPCP.
Another assay has as its system Acanthamoeba castellanii. The assay is classed as cell-based.
Assay [4] concerns Acanthamoeba castellanii trophozoites. The experiment in a line: Time-dependent killing and regrowth in fresh medium. The format is cell-based. Particulars: inhibitor at approximate MAC, then fresh medium for a week.
For assay [5] the test system is unchanged. Kind of assay: Trophozoite toxicity assay. The assay is classed as cell-based. The conditions noted are these: for IC50: Acanthamoeba castellanii, 48 h, read-out: IC50 against trophozoite growth.
Assay [6] has as its system Acanthamoeba castellanii resting cysts. Kind of assay: Cysticidal / excystment assay. The assay is classed as cell-based. Particulars: cysts from the SDS-treated process.
Assay [7] relates to Acanthamoeba castellanii trophozoites. The experiment in a line: Trophozoite growth with cholesterol supplement. The conditions noted are these: 10μM in DMSO or as FBS. The assay is classed as cell-based. In short, it runs like this: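 Axenic static cultures of strain ATCC 30010 were grown in 5 ml ATCC medium 712 in T-flasks at 25 °C with occasional hand shaking, seeded with about 1×10^4 trophozoites. The medium was supplemented with FBS, per ATCC medium, or with 10 µM cholesterol in DMSO. Cells were counted along the growth curve, with viability by trypan blue exclusion.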

Structures are written as SMILES. Several values for one entry are separate records, joined by “and”; a condition that tells them apart may be missing. Identical values can stand only once.

In the case of `CC(C)=CCC[C@@H](C)[C@H]1CC[C@@]2(C)C3=C(CC[C@]12C)[C@@]1(C)CC[C@H](O)[C@@H](C)[C@@H]1CC3` [compound 37, 4α, 14α-Dimethylcholesta-8,24(25)-dienol], the 28-SMT kcat on Ac28-SMT was 0.0123 ± 0.00033 s⁻¹. In addition, the “AcCYP51 AfCPR kcat” value at AcCYP51 [1] is 0 s⁻¹. Besides, the 24-SMT kcat on Ac24-SMT was 0.025 ± 0.00067 s⁻¹.
Turning to `CC[C@@H](C=C[C@@H](C)[C@H]1CC[C@H]2C3=CC=C4C[C@@H](O)CC[C@]4(C)[C@H]3CC[C@]12C)C(C)C` [compound 11, Poriferasta-5,7,22-trienol], in assay [2], the “GL7 cell density at stationary phase / growth arrest” value is on record as 1 × 10^8 cells/ml.
In the case of `C=C(CC[C@@H](C)[C@H]1CC[C@@]2(C)[C@@H]3CC[C@H]4[C@H](C)[C@@H](O)CC[C@@]45C[C@@]35CC[C@]12C)C(C)C` [compound 24, 4α-Methylcycloart-24(28)-enol], on AcCYP51 [1], the “Yield of 14-desmethyl product from substrate by AcCYP51 (GCMS)” value (“Yield of 14-desmethyl product” below) is ~ 1% and the “AcCYP51 AfCPR kcat” value was found to be 0.00067 ± 0.00017 s⁻¹. Further, the “AcCYP51 Kd” value on AcCYP51 [3] is given as “No fit”.
Turning to `C=C(CC[C@@H](C)[C@H]1CC[C@@]2(C)[C@@H]3CC[C@H]4C(C)(C)[C@@H](O)CC[C@@]45C[C@@]35CC[C@]12C)C(C)C` [compound 27, Cycloart-24(28)-enol], the 28-SMT kcat on Ac28-SMT is 0.00383 ± 0.00083 s⁻¹. Also, at AcCYP51 [1], the “AcCYP51 AfCPR kcat” value worked out at 0 s⁻¹. For the same compound, on AcCYP51 [3], the “AcCYP51 Kd” value is given as “No fit”. For the same compound, the 24-SMT kcat on Ac24-SMT was 0 s⁻¹.
Consider `CC(C)[C@@H](C)/C=C/[C@@H](C)[C@H]1CC[C@H]2C3=CC=C4C[C@@H](O)CC[C@]4(C)[C@H]3CC[C@]12C` [compound 2, Ergosta-5,7,22-trienol], for which the “GL7 cell density at stationary phase / growth arrest” value in [2] is ~1 × 10^8 cells/ml.
As for `CC(C)=CCCC(C)C1CCC2(C)C3=CCC4C(C)(C)C(O)CCC4(C)C3CCC12C` (stereo not drawn) [compound 36, Lanosta-7,24(25)-dienol], the “AcCYP51 AfCPR kcat” value at AcCYP51 [1] came to 0 s⁻¹.
In general, Kd refers to the free concentration of one partner at which half of the binding sites on the other are occupied at equilibrium, for simple one-to-one binding. A lower Kd goes with tighter binding. On to `C=C(CCC(C)C1CCC2(C)C3=C(CCC12C)C1(C)CCC(O)C(C)(C)C1CC3)C(C)C` (stereo not drawn) [compound 32, Lanosta-8,24(28)-dienol], for which the “AcCYP51 AfCPR kcat” value at AcCYP51 [1] was 0.0533 ± 0.00067 s⁻¹. This compound showed a dissociation constant Kd at AcCYP51 [3] of 51 ± 10 µM.
The IC50 is the concentration at which inhibition is half-maximal. As for `C[C@@H](c1ncncc1F)[C@](O)(Cn1cncn1)c1ccc(F)cc1F` [voriconazole, reference compound], the “Number of cells at 48 h” value in the assay on Acanthamoeba castellanii (reduced by a factor of 10, most dead by trypan blue staining) is recorded as 2–3 × 10^4 cells/ml. Further, the “Growth after 48 h treated pellets were transferred to fresh medium” value in assay [4] is on record as “a few thousand trophozoites were evident”. The IC50 in [5] came out at 0.14 µM.
Take `CC[C@@H](C=C[C@@H](C)[C@H]1CC[C@H]2[C@@H]3CC=C4C[C@@H](O)CC[C@]4(C)[C@H]3CC[C@]12C)C(C)C` [compound 6, Poriferasta-5,22 -dienol]: the “GL7 cell density at stationary phase / growth arrest” value in assay [2] is reported as 1 × 10^8 cells/ml.
For the compound `C=C(CC[C@@H](C)[C@H]1CC[C@@]2(C)C3=C(CC[C@]12C)[C@@]1(C)CC[C@H](O)[C@@H](C)[C@@H]1CC3)C(C)C` [compound 10], the 28-SMT kcat at Ac28-SMT was 0 s⁻¹. In addition, at AcCYP51 [1] (listed as obtusifoliol), the “Yield of 14-desmethyl product” value was < 95% and 95%; the “AcCYP51 AfCPR kcat” value was 0.127 s⁻¹. The “AcCYP51 AfCPR kcat” value on AcCYP51 [1] is 0.127 ± 0.00083 s⁻¹. On AcCYP51 [3], this compound gave a dissociation constant Kd of 41 ± 3 µM. Further, the 24-SMT kcat at Ac24-SMT was 0 s⁻¹.
`CC(C)[C@@H](C)/C=C/[C@@H](C)[C@H]1CC[C@H]2[C@@H]3CC=C4C[C@@H](O)CC[C@]4(C)[C@H]3CC[C@]12C` [compound 1, Ergosta-5,22-dienol]: in assay [2], the “GL7 cell density at stationary phase / growth arrest” value is reported as 1 × 10^8 cells/ml.
As for `C=C(CC[C@@H](C)[C@H]1CC[C@H]2C3=CC[C@H]4[C@H](C)[C@@H](O)CC[C@]4(C)[C@H]3CC[C@]12C)C(C)C` [compound 14, 4α-Methylergosta-7, 24(28)-dienol], at Ac28-SMT, the 28-SMT kcat was 0.0133 ± 0.00067 s⁻¹. The “AcCYP51 AfCPR kcat” value on AcCYP51 [1] is 0 s⁻¹. Further, the 24-SMT kcat at Ac24-SMT is 0 s⁻¹.
As to `O=c1[nH]c(=O)n([C@H]2C[C@H](O)[C@@H](CO)O2)cc1F` [FUdR, 5-fluor-2-deoxyuridine], the “Excystment of resting cysts into trophozoites under treatment” value in [6] is listed as “easily excysted into trophozoites by 3 days”. For the same compound, in the assay on Acanthamoeba castellanii (cultures with inhibitor at stationary phase of control), the “Encysted cells alive by trypan blue staining” value is reported as more than 95%.
As for `CC(C)CCC[C@@H](C)[C@H]1CC[C@@]2(C)C3=C(CC[C@]12C)[C@@]1(C)CC[C@H](O)C(C)(C)[C@@H]1CC3` [compound 34, Lanost-8-enol], at AcCYP51 [1], the “AcCYP51 AfCPR kcat” value came out at 0.0333 ± 3.3e-05 s⁻¹.
As for `CC(C)CCC[C@@H](C)[C@H]1CC[C@H]2[C@@H]3CC=C4C[C@@H](O)CC[C@]4(C)[C@H]3CC[C@]12C` [cholesterol], the “Effect of supplement on trophozoite growth” value in assay [7] is recorded as “only a minor stimulation effect”.
As to `CC(C)=CCC[C@@H](C)[C@H]1CC[C@@]2(C)C3=C(CC[C@]12C)[C@@]1(C)CC[C@H](O)C[C@@H]1CC3` [compound 35, 14α-Methylcholest-8,24(25)-dienol], the 28-SMT kcat at Ac28-SMT was 0.0065 ± 0.00033 s⁻¹. Further, at AcCYP51 [1], the “AcCYP51 AfCPR kcat” value stood at 0.0267 ± 0.0013 s⁻¹. Moreover, the 24-SMT kcat at Ac24-SMT was 0.025 ± 0.00083 s⁻¹.
Consider `CC(C)=CCC[C@@H](C)[C@H]1CC[C@@]2(C)C3=C(CC[C@]12C)[C@@]1(C)CC[C@H](O)C(C)(C)[C@@H]1CC3` [compound 33, Lanosta-8,24(25)-dienol], for which the 28-SMT kcat at Ac28-SMT was 0.00383 ± 0.00017 s⁻¹. The “AcCYP51 AfCPR kcat” value on AcCYP51 [1] came to 0.0283 ± 0.00017 s⁻¹. The same compound came in with a Kd on AcCYP51 [3] of 46 ± 3 µM. Besides, on Ac24-SMT, the 24-SMT kcat is 0.025 ± 0.00017 s⁻¹.
On to `CC(C)=CCC[C@@H](C)[C@H]1CC[C@@]2(C)[C@@H]3CC[C@H]4C(C)(C)[C@@H](O)CC[C@@]45C[C@@]35CC[C@]12C` [compound 21, Cycloart-24(25)-enol], for which the 28-SMT kcat on Ac28-SMT is 0.0075 ± 0.0005 s⁻¹. On AcCYP51 [1], the “Yield of 14-desmethyl product” value is listed as “no metabolism occurred” and the “AcCYP51 AfCPR kcat” value is 0 s⁻¹. This compound also had a dissociation constant Kd on AcCYP51 [3] of 18 ± 5 µM. Also, on Ac24-SMT, the 24-SMT kcat was 0.025 ± 0.0012 s⁻¹.
Consider `C[C@H](CCCN(C)C)[C@H]1CC[C@@]2(C)[C@@H]3CC[C@H]4C(C)(C)[C@@H](O)CC[C@@]45C[C@@]35CC[C@]12C` [25-azacycloartanol], for which the “Growth after 48 h treated pellets were transferred to fresh medium” value in [4] was “no growth”. Further, the half-inhibitory concentration (IC50) in assay [5] worked out at 0.025 µM. In addition, in assay [5] (lowest concentration with no visible live trophozoites, 48 hr), the “MAC (minimum amoebicidal concentration)” value was 1 to 3 µM.
